{"data": "Measured values pooled from the literature", "organism": "Mycobacterium tuberculosis", "observed": "microbial growth", "note": "Lines come from different studies, so protocols differ."}
{"SMILES": "CO[C@H]1/C=C/O[C@@]2(C)Oc3c(C)c(O)c4c(O)c(c(/C=N/N5CCN(C)CC5)c(O)c4c3C2=O)NC(=O)/C(C)=C\\C=C\\[C@H](C)[C@H](O)[C@@H](C)[C@@H](O)[C@@H](C)[C@H](OC(C)=O)[C@@H]1C", "test system": "H37RV", "MIC": "0.05 µg/mL"}
{"SMILES": "Cc1cc(=O)[nH]n1C(=O)c1ccc(-n2c(C)ccc2C)cc1", "assay": "broth dilution", "test system": "H37RV", "conditions": "21 days", "MIC": "2 µg/mL"}
{"SMILES": "Cc1ccc(NC(=O)c2ccccc2)cc1Nc1nccn1-c1cc(NC2CCCC2)ncn1", "test system": "W4", "MIC": "> 20 µM"}
{"SMILES": "C[C@H]1O[C@H](O[C@H]2CC[C@H](n3ccc(NC(=O)c4ccc(NC(=O)[C@@](C)(N)CO)cc4)nc3=O)O[C@@H]2C)[C@H](O)[C@@H](O)[C@@H]1N(C)C", "test system": "H37RA", "MIC": "0.8 µM"}
{"SMILES": "NNC(=O)c1ccncc1", "test system": "H37RV", "MIC": "> 13.7 µg/mL"}
{"SMILES": "CC1CC(C)(C)CC2(C1)SC(C)C(=O)N2NC(=O)c1[nH]c2ccc(Cl)cc2c1-c1ccccc1 (centres unmarked)", "test system": "ATCC27294 H37RV", "MIC": "1000 µM"}
{"SMILES": "COc1ccc2cc1Oc1cc(ccc1OC)CCC(N[C@H]1CCCc3ccccc31)CCCC2 (some centres unmarked)", "assay": "broth dilution", "test system": "H37RV", "MIC": "> 100 µg/mL"}
{"SMILES": "O=C(Nc1cccc(-c2cc(C(=O)O)no2)c1)Nc1ccc(Cl)c(Cl)c1", "test system": "ATCC27294 H37RV", "conditions": "7 days", "MIC": "64 µg/mL"}
{"SMILES": "Cc1ccc(C)n1-c1ccc(C(=O)NNC=O)cc1", "assay": "broth dilution", "test system": "H37RV", "conditions": "21 days", "MIC": "4 µg/mL"}
{"SMILES": "C[C@@H]1CN2c3c(cc4c(N5CC[C@@H](O)C5)noc4c3F)CC3(C(=O)NC(=O)NC3=O)[C@H]2[C@H](C)N1C#N", "test system": "H37RV", "MIC": "7.8 µM"}
{"SMILES": "CCOC(=O)c1nnn(-c2cccc(NC(=O)Nc3ccc(Cl)c(Cl)c3)c2)c1C", "test system": "ATCC27294 H37RV", "conditions": "7 days", "MIC": "16 µg/mL"}
{"SMILES": "O=C1C(=NNc2nc(-c3ccccc3)cs2)C(N=Cc2ccccc2Cl)=NN1c1ccccc1", "assay": "resazurin", "test system": "H37RV", "conditions": "5 days", "MIC": "51.5 µM"}
{"SMILES": "COC(=O)c1cc(-c2cccc(NC(=S)Nc3ccc(F)c(Cl)c3)c2)on1", "test system": "ATCC27294 H37RV", "conditions": "7 days", "MIC": "4 µg/mL"}
{"SMILES": "CO[C@H]1/C=C/O[C@@]2(C)Oc3c(C)c(O)c4c(O)c(c(/C=N/N5CCN(C)CC5)c(O)c4c3C2=O)NC(=O)/C(C)=C\\C=C\\[C@H](C)[C@H](O)[C@@H](C)[C@@H](O)[C@@H](C)[C@H](OC(C)=O)[C@@H]1C", "assay": "resazurin", "test system": "H37RA", "conditions": "14 days", "MIC": "0.06 µg/mL"}
{"SMILES": "COC(=O)c1cc(-c2cccc(NC(=S)Nc3ccc(F)cc3F)c2)on1", "test system": "ATCC27294 H37RV", "conditions": "7 days", "MIC": "2 µg/mL"}
{"SMILES": "O=C1C(=NNc2nc(-c3ccccc3)cs2)C(N=Cc2ccc([N+](=O)[O-])cc2)=NN1c1ccccc1", "assay": "resazurin", "test system": "H37RV", "MIC": "25 µg/mL"}
{"SMILES": "CCCCCCC/C=C\\C(O)C#CC#CC(=O)CCOC (centres unmarked)", "assay": "resazurin", "test system": "ATCC35801 ERDMAN", "conditions": "7 days", "MIC": "> 60 µg/mL"}
{"SMILES": "CCCC1CCC2(CC1)SC(C)C(=O)N2NC(=O)c1[nH]c2ccc(Cl)cc2c1-c1ccccc1 (centres unmarked)", "test system": "ATCC27294 H37RV", "MIC": "1000 µM"}
{"SMILES": "CC1=NN(CNc2ccc(O)cc2)C(=O)C1=NNn1c(-c2ccccc2)nc2ccccc2c1=O", "assay": "resazurin", "test system": "H37RV", "MIC": "53.5 µM"}
{"SMILES": "CC(C)[C@H]1CO[C@]23CCN(Cc4ccc(OC(F)(F)F)cc4)C[C@H]2CCC(=O)N13", "assay": "resazurin", "test system": "H37RV", "conditions": "7 days", "MIC": "0.17 µM"}
